The source made the active and inactive calls. No cut-off for these calls is given here.
Assays:
Melanocortin receptor 3 [1] = molecular target: Melanocortin receptor 3 (Homo sapiens, UniProt P41968); assay: Displacement of [125I]NDPMSH from human MC3R expressed in HEK293 cells; assay type: cell-based
Melanocortin receptor 4 [2] = molecular target: T1, Melanocortin receptor 4 (Homo sapiens, UniProt P32245); assay: Displacement of [125I]NDPMSH from human MC4R expressed in HEK293 cells; assay type: cell-based
Melanocortin receptor 5 = Melanocortin receptor 5 (Homo sapiens, UniProt P33032); assay: Displacement of [125I]NDPMSH from human MC5R expressed in HEK293 cells; assay type: cell-based
Melanocortin receptor 4 [3] = molecular target: T1, Melanocortin receptor 4; assay: Antagonist activity at human MC4R expressed in HEK293 cells assessed as inhibition of alpha-MSH-stimulated cAMP production; assay type: functional, cell-based
[4] = Distribution coefficient, log D by shake flask method; assay type: physicochemical; conditions: octanol/water
Method in brief: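 LogD measured by the shake-flask method; described elsewhere in the paper as lipophilicity at pH 7.4.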

[5] = Clearance in CD1 mouse at 5 mg/kg, iv; assay type: ADME, organism-based; parameters: dose 5 mg/kg, route intravenous; conditions: in vivo
Method in brief: (§1)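 CD-1 mice, three animals, dosed i.v. at 5 mg/kg and by oral gavage at 10 mg/kg. Plasma CL, Vd, t1/2, Cmax, Tmax, oral AUC and F% were derived. Brain concentrations and brain/plasma ratios at 1 and 4 h were taken from the i.v. dosing.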

[6] = Volume of distribution in CD1 mouse at 5 mg/kg, iv; assay type: ADME, organism-based; parameters: dose 5 mg/kg, route intravenous; conditions: in vivo
Method in brief: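 CD-1 mice, three animals per route; single i.v. dose at 5 mg/kg and oral gavage at 10 mg/kg. Plasma PK parameters derived; brain concentrations and brain/plasma ratios taken from the i.v. dosing at 1 and 4 h.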

[7] = Drug level in CD1 mouse brain at 5 mg/kg, iv after 1 hr; assay type: ADME, organism-based; parameters: dose 5 mg/kg, route intravenous; conditions: read-out: Drug uptake; method in brief: as §1
[8] = Drug level in CD1 mouse brain at 5 mg/kg, iv after 4 hrs; assay type: ADME, organism-based; parameters: dose 5 mg/kg, route intravenous; conditions: read-out: Drug uptake; method in brief: as §1
[9] = Ratio of drug level in brain to plasma in CD1 mouse at 5 mg/kg, iv after 4 hrs; assay type: ADME, organism-based; parameters: dose 5 mg/kg, route intravenous; conditions: brain and plasma, read-out: BPR
[10] = Volume of distribution in Sprague-Dawley rat at 5 mg/kg, iv and 10 mg/kg, po; assay type: ADME, organism-based; conditions: in vivo
Method in brief: (§2)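 Sprague–Dawley rats, three animals per route; i.v. dose 5 mg/kg and oral 10 mg/kg. Brain concentrations and brain/plasma ratios taken from the oral dosing at 1 and 4 h post-dose.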

[11] = Oral bioavailability in Sprague-Dawley rat at 10 mg/kg, po; assay type: ADME, organism-based; conditions: in vivo; method in brief: as §2
[12] = Drug level in Sprague-Dawley rat brain at 10 mg/kg, po after 1 hr; assay type: ADME, organism-based; parameters: dose 10 mg/kg, route oral; conditions: read-out: Drug uptake
[13] = Clearance in dog at 5 mg/kg, iv; assay type: ADME, organism-based, Canis lupus familiaris; parameters: dose 5 mg/kg, route intravenous; conditions: in vivo
[14] = Half life in dog at 5 mg/kg, iv; assay type: ADME, organism-based, Canis lupus familiaris; parameters: dose 5 mg/kg, route intravenous; conditions: in vivo
[15] = Cmax in dog at 10 mg/kg, po; assay type: ADME, organism-based, Canis lupus familiaris; parameters: dose 10 mg/kg, route oral; conditions: in vivo
[16] = Tmax in dog at 10 mg/kg, po; assay type: ADME, organism-based, Canis lupus familiaris; parameters: dose 10 mg/kg, route oral; conditions: in vivo
[17] = AUC in dog at 10 mg/kg, po; assay type: ADME, organism-based, Canis lupus familiaris; parameters: dose 10 mg/kg, route oral; conditions: plasma
[18] = Bioavailability in dog at 10 mg/kg, po; assay type: ADME, organism-based, Canis lupus familiaris; conditions: in vivo
[19] = Clearance in monkey at 5 mg/kg, iv; assay type: ADME, organism-based, Macaca mulatta; parameters: dose 5 mg/kg, route intravenous; conditions: rhesus monkey, in vivo
[20] = Volume of distribution in monkey at 5 mg/kg, iv; assay type: ADME, organism-based, Macaca mulatta; parameters: dose 5 mg/kg, route intravenous; conditions: rhesus monkey, in vivo
[21] = Half life in monkey at 5 mg/kg, iv; assay type: ADME, organism-based, Macaca mulatta; parameters: dose 5 mg/kg, route intravenous; conditions: rhesus monkey, in vivo
[22] = AUC in monkey at 5 mg/kg, iv; assay type: ADME, organism-based, Macaca mulatta; parameters: dose 5 mg/kg, route intravenous; conditions: rhesus monkey, plasma
[23] = Cmax in monkey at 10 mg/kg, po; assay type: ADME, organism-based, Macaca mulatta; parameters: dose 10 mg/kg, route oral; conditions: rhesus monkey, in vivo
[24] = Tmax in monkey at 10 mg/kg, po; assay type: ADME, organism-based, Macaca mulatta; parameters: dose 10 mg/kg, route oral; conditions: rhesus monkey, in vivo
[25] = AUC in monkey at 10 mg/kg, po; assay type: ADME, organism-based, Macaca mulatta; parameters: dose 10 mg/kg, route oral; conditions: rhesus monkey, plasma
[26] = Bioavailability in monkey at 10 mg/kg, po; assay type: ADME, organism-based, Macaca mulatta; conditions: rhesus monkey, in vivo
Mus musculus [27] = assay: Increase in body weight in Lewis lung carcinoma bearing C57BL/6J mouse at 3 mg/kg, ip bid after 4 days; assay type: functional, organism-based; parameters: dose 3 mg/kg
Method in brief: (§3)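 Male C57BL/6J mice inoculated with Lewis lung carcinoma cells. From day 11 after inoculation, mice were dosed i.p. twice daily at 3 or 9 mg/kg for 4 days and compared with vehicle-treated tumor-bearing controls. Food intake and body weight were recorded; lean body mass was measured by DEXA.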

Mus musculus [28] = assay: Increase in lean body mass in Lewis lung carcinoma bearing C57BL/6J mouse at 3 mg/kg, ip bid after 4 days; assay type: functional; conditions: route intraperitoneal; method in brief: as §3
Mus musculus [29] = assay: Increase in lean body mass in Lewis lung carcinoma bearing C57BL/6J mouse at 9 mg/kg, ip bid after 4 days; assay type: functional; conditions: route intraperitoneal; method in brief: as §3
Melanocortin receptor 4 [30] = molecular target: Melanocortin receptor 4 (Mus musculus, UniProt P56450); assay: Binding affinity to mouse MC4R
Melanocortin receptor 3 [31] = molecular target: Melanocortin receptor 3 (Mus musculus, UniProt P33033); assay: Binding affinity to mouse MC3R
[32] = Cmax in CD1 mouse at 10 mg/kg, ip; assay type: ADME, organism-based; parameters: dose 10 mg/kg, route intraperitoneal; conditions: in vivo
Method in brief: (§4)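 CD-1 mice, single intraperitoneal dose of 10 mg/kg, n = 3. Plasma concentration followed over time, giving Cmax, Tmax and AUC.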

[33] = Tmax in CD1 mouse at 10 mg/kg, ip; assay type: ADME, organism-based; parameters: dose 10 mg/kg, route intraperitoneal; conditions: in vivo
[34] = AUC in CD1 mouse at 10 mg/kg, ip; assay type: ADME, organism-based; parameters: dose 10 mg/kg, route intraperitoneal; conditions: plasma; method in brief: as §4
[35] = Plasma concentration in CD1 mouse at 10 mg/kg, ip after 8 hrs; assay type: ADME, organism-based; parameters: dose 10 mg/kg, route intraperitoneal
[36] = Ratio of drug level in brain to plasma in CD1 mouse at 10 mg/kg, ip; assay type: ADME, organism-based; parameters: dose 10 mg/kg, route intraperitoneal; conditions: read-out: BPR
[37] = molecular target: T2, Growth hormone secretagogue receptor type 1 (Homo sapiens, UniProt Q92847); assay: Agonist activity at GHSR; assay type: functional
Cytochrome P450 1A2 = molecular target: T3, Cytochrome P450 1A2 (Homo sapiens, UniProt P05177); assay: Inhibition of CYP1A2; assay type: ADME
T3 sequence (P05177 whole entry): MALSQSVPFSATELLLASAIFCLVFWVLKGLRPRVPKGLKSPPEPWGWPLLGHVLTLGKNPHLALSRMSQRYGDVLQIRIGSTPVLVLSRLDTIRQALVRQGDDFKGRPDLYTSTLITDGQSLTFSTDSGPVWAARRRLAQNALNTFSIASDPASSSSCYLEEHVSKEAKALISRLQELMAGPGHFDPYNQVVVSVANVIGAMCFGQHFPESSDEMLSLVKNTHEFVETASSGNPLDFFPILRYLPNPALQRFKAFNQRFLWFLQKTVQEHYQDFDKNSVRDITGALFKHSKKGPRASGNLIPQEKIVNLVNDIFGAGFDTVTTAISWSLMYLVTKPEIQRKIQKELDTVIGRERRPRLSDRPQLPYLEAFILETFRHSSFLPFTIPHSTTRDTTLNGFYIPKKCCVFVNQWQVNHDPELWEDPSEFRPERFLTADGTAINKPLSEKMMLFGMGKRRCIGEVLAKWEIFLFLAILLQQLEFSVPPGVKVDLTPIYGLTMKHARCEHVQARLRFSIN

Cytochrome P450 3A4 = Cytochrome P450 3A4 (Homo sapiens, UniProt P08684); assay: Inhibition of CYP3A4; assay type: ADME
Cytochrome P450 2D6 = Cytochrome P450 2D6 (Homo sapiens, UniProt P10635); assay: Inhibition of CYP2D6; assay type: ADME
Cytochrome P450 2C9 = Cytochrome P450 2C9 (Homo sapiens, UniProt P11712); assay: Inhibition of CYP2C9; assay type: ADME
[38] = molecular target: T2, Growth hormone secretagogue receptor type 1; assay: Binding affinity to GHSR

T2 sequence (Q92847 whole entry): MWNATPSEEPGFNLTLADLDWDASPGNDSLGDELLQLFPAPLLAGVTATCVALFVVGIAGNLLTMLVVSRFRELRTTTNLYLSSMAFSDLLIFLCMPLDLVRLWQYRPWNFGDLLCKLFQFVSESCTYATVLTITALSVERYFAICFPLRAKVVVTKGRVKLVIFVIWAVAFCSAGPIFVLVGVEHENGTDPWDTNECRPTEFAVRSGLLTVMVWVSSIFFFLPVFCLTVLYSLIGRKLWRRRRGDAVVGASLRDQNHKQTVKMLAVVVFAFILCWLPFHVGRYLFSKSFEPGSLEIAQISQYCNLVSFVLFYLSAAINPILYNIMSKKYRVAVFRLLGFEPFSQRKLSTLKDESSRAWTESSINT
T1 sequence (P32245 whole entry): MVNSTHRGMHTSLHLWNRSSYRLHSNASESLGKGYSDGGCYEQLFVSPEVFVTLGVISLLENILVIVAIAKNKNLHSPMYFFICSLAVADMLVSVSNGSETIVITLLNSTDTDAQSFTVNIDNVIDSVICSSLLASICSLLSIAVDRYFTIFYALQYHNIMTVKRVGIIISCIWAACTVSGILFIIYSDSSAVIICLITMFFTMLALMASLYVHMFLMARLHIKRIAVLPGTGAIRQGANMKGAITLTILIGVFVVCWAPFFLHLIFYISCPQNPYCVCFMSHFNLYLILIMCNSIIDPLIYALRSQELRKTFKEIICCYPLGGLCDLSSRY
Melanocortin receptor 3 (Mus musculus, UniProt P33033), sequence (P33033 whole entry): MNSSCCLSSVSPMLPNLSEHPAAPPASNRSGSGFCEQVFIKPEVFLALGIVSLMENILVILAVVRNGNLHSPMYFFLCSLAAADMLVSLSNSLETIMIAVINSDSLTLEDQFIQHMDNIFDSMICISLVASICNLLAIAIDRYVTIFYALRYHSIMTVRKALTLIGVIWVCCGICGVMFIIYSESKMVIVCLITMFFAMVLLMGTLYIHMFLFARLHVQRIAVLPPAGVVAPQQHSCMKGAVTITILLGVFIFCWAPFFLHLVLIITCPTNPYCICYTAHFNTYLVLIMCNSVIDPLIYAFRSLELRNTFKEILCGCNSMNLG
Cytochrome P450 2D6, sequence (P10635 whole entry): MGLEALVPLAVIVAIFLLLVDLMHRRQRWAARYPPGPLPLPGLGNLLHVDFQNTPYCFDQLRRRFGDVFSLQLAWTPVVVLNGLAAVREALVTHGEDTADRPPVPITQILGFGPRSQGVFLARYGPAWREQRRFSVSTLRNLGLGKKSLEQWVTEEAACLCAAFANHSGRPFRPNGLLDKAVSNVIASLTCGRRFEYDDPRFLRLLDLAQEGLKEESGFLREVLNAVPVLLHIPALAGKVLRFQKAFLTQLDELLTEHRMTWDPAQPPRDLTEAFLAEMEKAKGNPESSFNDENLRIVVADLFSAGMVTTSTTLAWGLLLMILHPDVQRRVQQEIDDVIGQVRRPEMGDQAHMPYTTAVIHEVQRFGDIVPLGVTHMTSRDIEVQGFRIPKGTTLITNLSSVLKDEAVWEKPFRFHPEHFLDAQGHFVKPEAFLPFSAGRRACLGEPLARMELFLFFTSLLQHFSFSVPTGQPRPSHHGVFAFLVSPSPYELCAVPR
Melanocortin receptor 5, sequence (P33032 whole entry): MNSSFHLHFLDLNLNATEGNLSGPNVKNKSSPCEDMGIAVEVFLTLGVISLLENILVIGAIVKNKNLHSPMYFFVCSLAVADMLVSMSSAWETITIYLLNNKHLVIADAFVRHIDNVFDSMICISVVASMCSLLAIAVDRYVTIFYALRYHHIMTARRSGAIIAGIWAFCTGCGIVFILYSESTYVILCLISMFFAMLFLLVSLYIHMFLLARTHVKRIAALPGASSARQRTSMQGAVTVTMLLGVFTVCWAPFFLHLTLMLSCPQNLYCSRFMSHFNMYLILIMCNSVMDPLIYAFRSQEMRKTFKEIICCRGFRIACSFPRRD
Cytochrome P450 2C9, sequence (P11712 whole entry): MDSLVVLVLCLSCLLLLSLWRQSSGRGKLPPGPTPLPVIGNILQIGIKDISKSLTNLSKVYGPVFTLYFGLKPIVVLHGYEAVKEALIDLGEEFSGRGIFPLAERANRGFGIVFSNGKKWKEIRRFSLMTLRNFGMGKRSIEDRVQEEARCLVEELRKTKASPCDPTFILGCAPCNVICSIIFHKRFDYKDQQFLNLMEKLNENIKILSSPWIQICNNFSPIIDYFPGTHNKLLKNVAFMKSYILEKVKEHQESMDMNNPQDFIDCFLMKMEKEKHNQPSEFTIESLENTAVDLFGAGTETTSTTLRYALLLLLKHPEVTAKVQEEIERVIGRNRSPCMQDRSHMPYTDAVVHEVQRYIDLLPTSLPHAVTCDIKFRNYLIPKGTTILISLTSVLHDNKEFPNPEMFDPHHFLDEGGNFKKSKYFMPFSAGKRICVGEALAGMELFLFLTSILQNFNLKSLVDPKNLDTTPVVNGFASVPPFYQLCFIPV
Melanocortin receptor 3 (Homo sapiens, UniProt P41968), sequence (P41968 whole entry): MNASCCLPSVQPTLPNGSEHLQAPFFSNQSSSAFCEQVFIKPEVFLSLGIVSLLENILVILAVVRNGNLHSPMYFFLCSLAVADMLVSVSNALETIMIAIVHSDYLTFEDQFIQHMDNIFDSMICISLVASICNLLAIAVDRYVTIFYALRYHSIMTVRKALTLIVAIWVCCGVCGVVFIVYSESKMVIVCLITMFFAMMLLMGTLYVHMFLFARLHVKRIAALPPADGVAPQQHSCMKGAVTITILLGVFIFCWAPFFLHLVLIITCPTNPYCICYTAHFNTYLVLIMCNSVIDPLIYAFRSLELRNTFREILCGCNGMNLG
Melanocortin receptor 4 (Mus musculus, UniProt P56450), sequence (P56450 whole entry): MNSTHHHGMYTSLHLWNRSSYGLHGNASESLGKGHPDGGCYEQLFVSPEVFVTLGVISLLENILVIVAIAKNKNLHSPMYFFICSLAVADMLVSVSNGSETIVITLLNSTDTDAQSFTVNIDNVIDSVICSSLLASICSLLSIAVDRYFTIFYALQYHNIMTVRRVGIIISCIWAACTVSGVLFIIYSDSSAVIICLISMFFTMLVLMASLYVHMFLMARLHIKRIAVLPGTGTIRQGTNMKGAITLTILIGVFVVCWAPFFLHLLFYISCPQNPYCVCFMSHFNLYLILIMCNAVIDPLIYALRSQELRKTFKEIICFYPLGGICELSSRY
Cytochrome P450 3A4, sequence (P08684 whole entry): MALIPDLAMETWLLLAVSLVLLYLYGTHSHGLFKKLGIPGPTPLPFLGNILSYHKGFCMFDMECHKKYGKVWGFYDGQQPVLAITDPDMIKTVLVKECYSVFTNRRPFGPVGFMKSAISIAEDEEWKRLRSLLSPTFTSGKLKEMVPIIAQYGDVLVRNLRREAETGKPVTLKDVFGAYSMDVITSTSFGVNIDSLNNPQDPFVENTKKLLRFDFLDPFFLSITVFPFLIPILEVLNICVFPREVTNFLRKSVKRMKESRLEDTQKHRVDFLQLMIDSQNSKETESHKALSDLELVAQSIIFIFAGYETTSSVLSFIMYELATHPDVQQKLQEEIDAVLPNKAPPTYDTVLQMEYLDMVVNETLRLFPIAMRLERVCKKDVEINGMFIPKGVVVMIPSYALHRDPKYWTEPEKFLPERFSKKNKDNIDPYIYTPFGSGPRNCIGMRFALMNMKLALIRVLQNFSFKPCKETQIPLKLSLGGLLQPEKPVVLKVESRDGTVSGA

- Ki (Melanocortin receptor 3 [1]): 710 nM
- Ki (Melanocortin receptor 4 [2]): 3.4 nM
- Ki (Melanocortin receptor 5): 600 nM
- IC50 (Melanocortin receptor 4 [3]): 930 nM
- logD [4]: 3.9
- clearance [5]: 36 mL/min/kg
- Vd [6]: 11 L/kg
- concentration at 1 h [7]: 800 ng/g
- concentration at 4 h [8]: 177 ng/g
- Kp at 4 h [9]: 2.2
- Vd [10]: 2.5 L/kg
- bioavailability [11]: 18%
- concentration at 1 h [12]: 3 ng/g
- clearance [13]: 29.4 mL/min/kg
- half-life [14]: 282 min
- Cmax [15]: 142 ng/mL
- Tmax [16]: 1 h
- AUC [17]: 1480 ng·h/mL
- bioavailability [18]: 29.4%
- clearance [19]: 24.3 mL/min/kg
- Vd [20]: 8.5 L/kg
- half-life [21]: 246 min
- AUC [22]: 3700 ng·h/mL
- Cmax [23]: 108 ng/mL
- Tmax [24]: 2.7 h
- AUC [25]: 1070 ng·h/mL
- bioavailability [26]: 13.1%
- Ki (Melanocortin receptor 4 [30]): 18 nM
- Ki (Melanocortin receptor 3 [31]): 340 nM
- Cmax [32]: 1520 ng/mL
- Tmax [33]: 18 min
- AUC [34]: 3070 ng·h/mL
- concentration at 8 h [35]: 100 ng/mL
- Kp [36]: 2
- EC50 [37]: 720 nM
- Intrinsic activity [37]: 47%
- IC50 (Cytochrome P450 1A2): > 10 µM
- IC50 (Cytochrome P450 3A4): > 10 µM
- IC50 (Cytochrome P450 2D6): > 10 µM
- IC50 (Cytochrome P450 2C9): > 10 µM
- Ki [38]: 460 nM
Structure (SMILES): CC(C)C[C@H](NC(=O)CCN(C)C)c1cc(Cl)ccc1N1CCN(C(=O)[C@H](C)Cc2ccc(Cl)cc2)CC1
- Activity (Mus musculus [27]): Active
- Activity (Mus musculus [28]): 7%
- Activity (Mus musculus [29]): 15%

Source: ChEMBL document CHEMBL1138325, “Design, synthesis, in vitro, and in vivo characterization of phenylpiperazines and pyridinylpiperazines as potent and selective antagonists of the melanocortin-4 receptor” (J Med Chem, 2007)
